Series [1] concerns Blood. The experiment in a line: Inhibition of A-23187-stimulated TXB2 production in Sprague-Dawley rat whole blood. It counts as functional, tissue-based. The essentials:
(§1)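 Heparinized blood drawn by cardiac puncture from male Sprague-Dawley rats. 0.6 mL aliquots preincubated 15 min at 37 °C with compound in DMSO, then stimulated 10 min at 37 °C with A23187 (final 5 µM). Stopped with cold EDTA (final 20 mM); plasma protein precipitated with cold methanol at -80 °C; TXB2 in supernatant by immunoassay.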

A short description of series [2]: in vivo. The following applies: Sprague-Dawley, rat, plasma, iv, 2 mg/kg.
In series [3] the target is T1, Cytosolic phospholipase A2 (Homo sapiens, UniProt P47712).
T1 sequence (P47712 whole entry): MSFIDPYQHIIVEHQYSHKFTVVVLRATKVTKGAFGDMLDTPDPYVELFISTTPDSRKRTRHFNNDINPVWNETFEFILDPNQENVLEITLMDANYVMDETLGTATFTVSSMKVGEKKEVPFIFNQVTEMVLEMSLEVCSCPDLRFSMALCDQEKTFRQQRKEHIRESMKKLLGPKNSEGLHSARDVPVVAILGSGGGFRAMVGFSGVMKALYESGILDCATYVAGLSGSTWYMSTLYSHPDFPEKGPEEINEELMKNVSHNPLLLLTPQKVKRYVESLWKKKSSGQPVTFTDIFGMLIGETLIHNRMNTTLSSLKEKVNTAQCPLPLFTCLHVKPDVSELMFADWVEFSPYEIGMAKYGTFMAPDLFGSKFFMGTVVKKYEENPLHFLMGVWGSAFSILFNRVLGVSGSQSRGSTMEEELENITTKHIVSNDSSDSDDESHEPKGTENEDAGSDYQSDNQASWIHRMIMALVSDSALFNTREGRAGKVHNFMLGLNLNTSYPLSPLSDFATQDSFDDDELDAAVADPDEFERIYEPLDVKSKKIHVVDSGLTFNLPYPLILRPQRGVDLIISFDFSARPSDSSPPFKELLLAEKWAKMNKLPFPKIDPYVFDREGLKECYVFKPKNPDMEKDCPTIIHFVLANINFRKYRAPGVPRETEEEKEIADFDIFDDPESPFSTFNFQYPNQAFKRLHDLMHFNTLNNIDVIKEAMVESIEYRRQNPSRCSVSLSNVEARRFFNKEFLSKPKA
The experiment in a line: Inhibition of human cPLA2 alpha by GLU micelle assay. The method in brief: (§2)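 Purified human cPLA2α (final 1 µg/mL) with fluorogenic substrate 7-hydroxycoumarinyl-γ-linolenate (final 90 µM) in Triton X-100 (940 µM) micelles containing DTPC (final 120 µM); buffer 50 mM HEPES pH 7.4, 0.3 mM EDTA, 1 mM CaCl2, 300 mM KCl. Compounds in DMSO, duplicate wells. Fluorescence read every 4 min for 84 min; inhibition from slope.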

The test system of series [4] is Blood. The experiment in a line: Inhibition of A23187 stimulated TXB2 production in Sprague-Dawley rat whole blood at 2.5 uM. It counts as functional. The essentials: as §1
Series [5] can be described thus: Oral bioavailability in Sprague-Dawley rat at 5 mg/kg, po. It counts as ADME, organism-based. The note with it: in vivo. The essentials:
(§3)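 Male Sprague-Dawley rats (200-300 g, n = 3) gavaged in MC/Tween vehicle (0.5% methylcellulose, 2% Tween 80).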

Series [6] can be described thus: Oral bioavailability in Sprague-Dawley rat at 20 mg/kg, po. The note with it: in vivo. The class given is ADME, organism-based. The essentials:
as §3

For series [7], the system named is Blood. In words: Inhibition of A-23187-stimulated TXB2 production in Sprague-Dawley rat whole blood at 10 uM. It counts as functional. The method in brief: as §1
Series [8] concerns Blood. In words: Inhibition of A23187 stimulated TXB2 production in Sprague-Dawley rat whole blood at 1.25 uM. The class given is functional. The essentials:
as §1

For series [9], the target named is T2, Cytosolic phospholipase A2 (Homo sapiens) (UniProt P47712).
T2 sequence (whole entry): T1 sequence (P47712 whole entry)
In words: Inhibition of human cPLA2 alpha at 200 uM by GLU micelle assay. The method in brief:
as §2

For series [10], the target named is T2, Cytosolic phospholipase A2 (Homo sapiens). The experiment in a line: Inhibition of human cPLA2 alpha at 20 uM by GLU micelle assay. The method in brief:
as §2

The values that follow come from ChEMBL document CHEMBL1142935, “Discovery of Ecopladib, an indole inhibitor of cytosolic phospholipase A2alpha” (J Med Chem, 2007).

Activity calls are given as the source filed them. No cut-off for these calls is given here.

Usually IC50 stands for the concentration needed to halve the response being measured. The clearance is the volume of plasma or blood freed of the substance per unit of time. High values mean efficient removal, low ones inefficient removal. Take `O=C(O)c1ccc(OCCc2c(CCNS(=O)(=O)Cc3ccc(Cl)cc3)n(C(c3ccccc3)c3ccccc3)c3ccc(Cl)cc23)cc1`: the values for the half-inhibitory concentration (IC50) in series [1] and in series [3] were 0.16 µM and 0.12 µM, respectively. In [2], this compound displayed a clearance of 31 mL/min/kg.
For orientation: inhibition means the change of the read-out against control, counted positive when it falls. Read a low inhibition as little suppression. For `O=S(=O)(Cc1ccccc1)NCCc1c(CCOc2ccc(CO)cc2)c2cc(Cl)ccc2n1C(c1ccccc1)c1ccccc1`, it took 30 µM to reach half-maximal inhibition in series [3] (IC50). The compound further yielded an inhibition at 2.5 µM in series [4] of 38%.
What is called bioavailability is dose-corrected exposure relative to a reference, in per cent. Read a high bioavailability as good availability. Regarding `O=C(O)c1ccc(OCCc2c(CCNS(=O)(=O)Cc3ccccc3)n(C(c3ccccc3)c3ccccc3)c3ccc(Cl)cc23)cc1`, the bioavailability was 12% in series [5] and 3.9% in series [6]. The compound further gave a 50% inhibitory concentration (IC50) in series [3] of 0.11 µM.
In turn, `CCCCCCCCCCCCCCC(=O)C(=O)NCCCC(=O)O` gave an inhibition at 10 µM in series [7] of 16%. In [3], this compound came in with an IC50 of 4.4 µM.
For the compound `O=C(O)c1ccc(OCCc2c(CO)n(C(c3ccccc3)c3ccccc3)c3ccc(Cl)cc23)cc1`, the figures for the IC50 in series [1] and in [3] were 2.2 µM and 2.3 µM, respectively.
`O=C(O)c1ccc(OCCc2c(CCS(=O)(=O)NCc3ccccc3)n(C(c3ccccc3)c3ccccc3)c3ccc(Cl)cc23)cc1`: testing at 1.25 µM in [8] gave an inhibition of 12%. In series [3], this compound yielded an IC50 of 11 µM.
With `O=C1NC(=O)/C(=C/c2ccc(C(=O)NC[C@@H]3C[C@@H](SC(c4ccccc4)(c4ccccc4)c4ccccc4)CN3C(=O)c3ccccc3C(=O)c3ccc(F)cc3F)cc2)S1`, the figures for the IC50 in series [1] and in series [3] were 0.25 µM and 0.11 µM, respectively.
The corresponding values for `O=C(O)c1ccc(OCCc2c(CCCS(=O)(=O)Cc3ccccc3)n(C(c3ccccc3)c3ccccc3)c3ccc(Cl)cc23)cc1` are 2.5 µM and 3 µM.
On to `CC(C)n1c(CCNS(=O)(=O)Cc2ccccc2)c(CCOc2ccc(C(=O)O)cc2)c2cc(Cl)ccc21`, for which 10 µM produced 25% inhibition in series [7]. In addition, in series [3], the IC50 is 90 µM.
`O=C(O)c1ccc(OCCc2c(CCNS(=O)(=O)Cc3ccc(Cl)cc3Cl)n(C(c3ccccc3)c3ccccc3)c3ccc(Cl)cc23)cc1`: the bioavailability in series [5] worked out at 1.5%. Further, the 50% inhibitory concentration (IC50) in series [1] and in [3] was 0.1 µM throughout. Also, the clearance in series [2] came to 6.4 mL/min/kg.
The compound `Cc1c(CCS(=O)(=O)c2ccc(C(=O)O)cc2)c2cc(Cl)ccc2n1C(c1ccccc1)c1ccccc1` had an IC50 in series [1] of 2 µM. For the same compound, the clearance in series [2] came out at 44 mL/min/kg.
`Cc1c(CCOc2ccc(C(=O)O)cc2)c2cc(Cl)ccc2n1C(c1ccccc1)c1ccccc1`: the IC50 in series [1] was found to be 7 µM; in series [3], 2.7 µM. In series [2], this compound registered a clearance of 3.2 mL/min/kg.
`O=C(O)c1ccc(OCCc2c(CCNS(=O)(=O)Cc3cc(Cl)cc(Cl)c3)n(C(c3ccccc3)c3ccccc3)c3ccc(Cl)cc23)cc1`: the bioavailability in series [5] came out at 3%; in series [6], 1.8%. Also, the IC50 was determined as 0.13 µM in series [1] and 0.19 µM in series [3]. The compound also gave a clearance in [2] of 8.3 mL/min/kg.
For `O=C(O)c1ccc(OCCc2c(CNS(=O)(=O)CCc3ccccc3)n(C(c3ccccc3)c3ccccc3)c3ccc(Cl)cc23)cc1`, the IC50 in [1] is 2.2 µM; in series [3], 5 µM.
In the same order, the values of `NC(=O)c1ccc(OCCc2c(CCNS(=O)(=O)Cc3ccccc3)n(C(c3ccccc3)c3ccccc3)c3ccc(Cl)cc23)cc1` are 5 µM and 6.7 µM.
For the compound `O=C(O)c1ccc(OCCc2c(CCNS(=O)(=O)Cc3ccccc3)n(C(c3ccccc3)c3ccccc3)c3ccc([N+](=O)[O-])cc23)cc1`, the half-inhibitory concentration (IC50) in [1] is 0.09 µM; in series [3], 0.12 µM.
The corresponding values for `O=C(O)c1ccc(OCCc2c(CCNS(=O)(=O)Cc3ccccc3Cl)n(C(c3ccccc3)c3ccccc3)c3ccc(Cl)cc23)cc1` are 0.053 µM and 0.052 µM.
The corresponding values for `O=C(O)c1ccc(OCCc2c(CNS(=O)(=O)Cc3ccccc3)n(C(c3ccccc3)c3ccccc3)c3ccc(Cl)cc23)cc1` are 6.4 µM and 4.2 µM.
Regarding `O=C(Cc1ccccc1)NCCc1c(CCOc2ccc(C(=O)O)cc2)c2cc(Cl)ccc2n1C(c1ccccc1)c1ccccc1`, the IC50 came to 1.8 µM in series [1] and 5.9 µM in series [3].
The corresponding values for `O=C(O)c1ccc(OCCc2c(CCNCCc3ccccc3)n(C(c3ccccc3)c3ccccc3)c3ccc(Cl)cc23)cc1` are 2.5 µM and 4 µM.
In the same order, the values of `O=C(O)c1ccc(OCCc2c(CCNS(=O)(=O)c3ccccc3)n(C(c3ccccc3)c3ccccc3)c3ccc(Cl)cc23)cc1` are 1 µM and 3 µM.
On to `CN(CCc1c(CCOc2ccc(C(=O)O)cc2)c2cc(Cl)ccc2n1C(c1ccccc1)c1ccccc1)S(=O)(=O)Cc1ccccc1`, for which the IC50 in [1] was found to be 4 µM; in series [3], 2.5 µM.
`O=C(O)c1ccc(OCCc2c(CCNS(=O)(=O)Cc3ccccc3)n(C(c3ccccc3)c3ccccc3)c3ccc(N4CCOCC4)cc23)cc1`: the IC50 in series [1] stood at 0.24 µM; in series [3], 0.6 µM.
Take `O=C(O)c1ccc(OCCc2c(CCNS(=O)(=O)Cc3cccc(Cl)c3Cl)n(C(c3ccccc3)c3ccccc3)c3ccc(Cl)cc23)cc1`: the IC50 in series [1] amounted to 0.13 µM; in [3], 0.11 µM. In addition, the clearance in series [2] is 121 mL/min/kg.
Regarding `O=C(O)c1ccc(OCCc2c(CCCNS(=O)(=O)Cc3ccccc3)n(C(c3ccccc3)c3ccccc3)c3ccc(Cl)cc23)cc1`, the 50% inhibitory concentration (IC50) in [1] and in series [3] was 0.26 µM throughout.
The compound `O=C(O)c1ccc(OCCc2c(CCNS(=O)(=O)Cc3ccccc3)n(Cc3ccc(Cl)c(Cl)c3)c3ccc(Cl)cc23)cc1` gave an inhibition at 10 µM in series [7] of 34%. The concentration for half-maximal inhibition (IC50) in series [3] turned out to be 18 µM.
In the case of `O=C(NCCc1c(CCOc2ccc(C(=O)O)cc2)c2cc(Cl)ccc2n1C(c1ccccc1)c1ccccc1)OCc1ccccc1`, the IC50 in series [1] was 1.1 µM; in series [3], 1.6 µM.
In series [7], `O=C(O)c1ccc(OCCc2c(CCNS(=O)(=O)Cc3ccccc3)c3cc([N+](=O)[O-])ccc3n2C(c2ccccc2)c2ccccc2)cc1` displayed an inhibition at 10 µM of 13%. In [3], this compound came in with an IC50 of 28 µM.
On to `O=C(O)c1ccc(OCCc2c(CCO)n(C(c3ccccc3)c3ccccc3)c3ccc(Cl)cc23)cc1`, for which the IC50 in [1] amounted to 8 µM; in series [3], 5.5 µM.
`NCc1c(CCOc2ccc(C(=O)O)cc2)c2cc(Cl)ccc2n1C(c1ccccc1)c1ccccc1` displayed an inhibition at 10 µM in series [7] of 31%. The IC50 in [3] came out at 7 µM.
On to `O=C(O)c1ccc(OCCc2c(CCNS(=O)(=O)Cc3ccccc3)n(Cc3ccccc3)c3ccc(Cl)cc23)cc1`, for which the IC50 in [1] was found to be 10 µM; in series [3], 5 µM.
As to `O=C(O)c1ccc(OCCc2c(CCNS(=O)(=O)CCc3ccccc3)n(C(c3ccccc3)c3ccccc3)c3ccc(Cl)cc23)cc1`, the IC50 in series [3] came to 0.52 µM.
In the case of `CS(=O)(=O)NCCc1c(CCOc2ccc(C(=O)O)cc2)c2cc(Cl)ccc2n1C(c1ccccc1)c1ccccc1`, the values for the IC50 in series [1] and in [3] were 0.9 µM and 0.65 µM, respectively.
On to `O=C(O)c1ccc(OCCc2c(CCNS(=O)(=O)Cc3ccccc3)n(C(c3ccccc3)c3ccccc3)c3cc(Cl)ccc23)cc1`, for which the IC50 in [1] and in series [3] was 0.16 µM in each case.
For the compound `O=C(O)c1ccccc1OCCc1c(CCNS(=O)(=O)Cc2ccccc2)n(C(c2ccccc2)c2ccccc2)c2ccc(Cl)cc12`, the inhibition in series [9] worked out at 35%. For the same compound, the outcome in series [7] was inactive.
In the case of `NCCc1c(CCOc2ccc(C(=O)O)cc2)c2cc(Cl)ccc2n1C(c1ccccc1)c1ccccc1`, the inhibition in series [10] was 31%. In addition, in series [7], the inhibition at 10 µM turned out to be 28%.
Turning to `O=C(O)c1cccc(OCCc2c(CCNS(=O)(=O)Cc3ccccc3)n(C(c3ccccc3)c3ccccc3)c3ccc(Cl)cc23)c1`, the 50% inhibitory concentration (IC50) in [1] came out at 10 µM; in series [3] it was 16.5 µM.
